Laboratory results reported in ChEMBL document CHEMBL3351998, “Discovery of potent and specific dihydroisoxazole inhibitors of human transglutaminase 2” (J Med Chem, 2014).
Activity calls are given as the source filed them. The calls are words filed in the database; no cut-off is given here.

Tests used:
[1] = biological target: T1, Protein-glutamine gamma-glutamyltransferase K (Homo sapiens) (UniProt P22735); assay: Inhibition of human transglutaminase 1 using ((benzyloxy)carbonyl)-L-glutaminyl-L-serine peptide substrate assessed as Kinh/Ki ratio by GDH coupled assay
T1 sequence (whole entry): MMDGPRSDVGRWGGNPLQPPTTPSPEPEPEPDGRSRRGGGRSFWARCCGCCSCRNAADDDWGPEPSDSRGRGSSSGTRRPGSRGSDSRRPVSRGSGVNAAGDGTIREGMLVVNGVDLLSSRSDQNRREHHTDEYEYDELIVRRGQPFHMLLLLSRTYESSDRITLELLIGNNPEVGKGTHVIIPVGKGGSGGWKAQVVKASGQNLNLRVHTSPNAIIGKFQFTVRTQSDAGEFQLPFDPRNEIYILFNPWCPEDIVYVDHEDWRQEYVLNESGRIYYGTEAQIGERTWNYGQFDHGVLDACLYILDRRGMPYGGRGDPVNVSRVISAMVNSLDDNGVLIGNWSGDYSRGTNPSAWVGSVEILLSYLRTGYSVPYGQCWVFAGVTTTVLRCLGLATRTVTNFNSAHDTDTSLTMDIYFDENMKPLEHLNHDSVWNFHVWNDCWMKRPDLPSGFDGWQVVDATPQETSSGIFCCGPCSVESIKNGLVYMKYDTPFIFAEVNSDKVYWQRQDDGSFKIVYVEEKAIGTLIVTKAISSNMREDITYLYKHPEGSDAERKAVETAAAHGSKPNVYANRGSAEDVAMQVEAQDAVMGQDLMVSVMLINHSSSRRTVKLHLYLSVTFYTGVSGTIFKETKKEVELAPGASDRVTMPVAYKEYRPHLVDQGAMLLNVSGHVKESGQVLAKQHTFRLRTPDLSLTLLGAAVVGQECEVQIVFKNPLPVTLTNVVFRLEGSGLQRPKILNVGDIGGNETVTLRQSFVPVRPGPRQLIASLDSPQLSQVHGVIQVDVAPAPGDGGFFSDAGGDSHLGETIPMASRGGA
How it was run: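 Recombinant His-tagged human TG1 from E. coli Rosetta 2 pLysS, final ~0.37 μM, in 200 mM MOPS pH 7.2, 5 mM CaCl2, 10 mM α-ketoglutarate, 300 μM NADH, 36 U/mL GDH. Z-Gln-Ser at 20/40 mM. Inhibitors typically at 100/33.3/11.1/3.7 μM (1% DMSO), added after ≥5 min enzyme pre-equilibration. NADH loss read at 340 nm; progress curves fitted to exponential decay, kinh/Ki from irreversible model.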

[2] = biological target: T2, Protein-glutamine gamma-glutamyltransferase (Homo sapiens) (UniProt P21980); assay: Inhibition of human transglutaminase 2 using ((benzyloxy)carbony l)-L-glutaminylglycine peptide substrate assessed as Kinh/Ki ratio by GDH coupled assay
T2 sequence (whole entry): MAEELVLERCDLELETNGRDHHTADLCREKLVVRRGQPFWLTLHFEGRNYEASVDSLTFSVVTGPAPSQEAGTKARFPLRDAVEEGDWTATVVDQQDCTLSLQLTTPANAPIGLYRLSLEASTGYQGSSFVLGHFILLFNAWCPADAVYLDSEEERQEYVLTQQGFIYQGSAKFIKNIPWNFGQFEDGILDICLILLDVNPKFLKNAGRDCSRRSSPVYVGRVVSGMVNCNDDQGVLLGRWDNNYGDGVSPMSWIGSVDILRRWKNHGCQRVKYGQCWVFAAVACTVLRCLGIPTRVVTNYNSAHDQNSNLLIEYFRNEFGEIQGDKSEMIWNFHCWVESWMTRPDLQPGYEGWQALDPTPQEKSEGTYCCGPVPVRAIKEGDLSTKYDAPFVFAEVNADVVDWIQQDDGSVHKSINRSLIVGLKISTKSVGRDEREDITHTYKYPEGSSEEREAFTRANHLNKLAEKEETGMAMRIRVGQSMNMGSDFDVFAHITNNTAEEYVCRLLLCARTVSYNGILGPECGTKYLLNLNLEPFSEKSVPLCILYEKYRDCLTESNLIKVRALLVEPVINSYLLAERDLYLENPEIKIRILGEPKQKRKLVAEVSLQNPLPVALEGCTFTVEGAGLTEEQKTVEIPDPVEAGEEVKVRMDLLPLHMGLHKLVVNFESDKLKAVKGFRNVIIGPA
How it was run: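 Human TG2 (V224G variant) or codon-optimized murine TG2, E. coli-expressed, final ~0.34 and 0.22 μM respectively. Buffer: 200 mM MOPS pH 7.2, 5 mM CaCl2, 10 mM α-ketoglutarate, 300 μM NADH, 36 U/mL bovine GDH. Z-Gln-Gly at 10/20 mM. Inhibitors typically at 100/33.3/11.1/3.7 μM, 1% DMSO, added after ≥5 min pre-equilibration. A340 progress curves fitted to exponential decay; kinh/Ki from irreversible inhibition model.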

Row | Structure (SMILES) | Ratio [1] | Ratio [2]
1 | O=C(C[C@@H]1CCCN1C(=O)OCc1cnc2ccccc2c1)NC[C@@H]1CC(Br)=NO1 | 1.3 | 1.3
2 | O=C(NC[C@@H]1CC(Br)=NO1)[C@@H]1C[C@@H](c2ccc(Cl)cc2)CN1C(=O)OCc1cnc2ccccc2c1 | 15.4 | 12
3 | O=C(N[C@@H]1C[C@@H](C(=O)NC[C@@H]2CC(Br)=NO2)N(C(=O)OCc2cnc3ccccc3c2)C1)c1cnccn1 | 12 | 15.7
4 | O=C(NC[C@@H]1CC(Br)=NO1)[C@@H]1CCCCN1C(=O)OCc1cnc2ccccc2c1 | 22.2 | 12
5 | O=C(NC[C@@H]1CC(Br)=NO1)[C@@H]1CCCN1C(=O)OCc1ccnc2ccccc12 | 12 | 2
6 | C[C@@]1(C(=O)NC[C@@H]2CC(Br)=NO2)CCCN1C(=O)OCc1cnc2ccccc2c1 | 2.4 | 2
7 | O=C(N[C@@H]1C[C@@H](C(=O)NC[C@@H]2CC(Br)=NO2)N(C(=O)OCc2cnc3ccccc3c2)C1)c1ccccc1O | 37.1 | 37.1
8 | CC(C)(C)OC(=O)N1CCC[C@H]1C(=O)NC[C@@H]1CC(Br)=NO1 | 2.3 | 2.5
9 | O=C(NC[C@@H]1CC(Br)=NO1)[C@@H]1C[C@H](c2ccccc2)CN1C(=O)OCc1cnc2ccccc2c1 | 17.2 | 17.7
10 | C[C@H](OC(=O)N1CCC[C@@H]1C(=O)NC[C@@H]1CC(Br)=NO1)c1ccc2ccccc2c1 | 5.1 | 2.9
11 | O=C(NC[C@@H]1CC(Br)=NO1)[C@@H]1C[C@@H](c2cccc(Cl)c2)CN1C(=O)OCc1cnc2ccccc2c1 | 41.7 | 25.3
12 | O=C(NC[C@@H]1CC(Br)=NO1)[C@@H]1C[C@@H](F)CN1C(=O)OCc1cnc2ccccc2c1 | 6.7 | 7.3
13 | O=C(N[C@@H]1C[C@@H](C(=O)NC[C@@H]2CC(Br)=NO2)N(C(=O)OCc2cnc3ccccc3c2)C1)c1cccc(O)c1 | 18.1 | 36.2
14 | O=C(NC[C@@H]1CC(Br)=NO1)[C@@H]1CCCN1C(=O)OCc1ccccc1 | 4.5 | 4.1
15 | O=C(NC[C@@H]1CC(Br)=NO1)[C@@H]1CCCN1C(=O)OCc1ccccn1 | 1.6 | 1.2
16 | COc1cccc(COC(=O)N2CCC[C@H]2C(=O)NC[C@@H]2CC(Br)=NO2)c1OC | 1.7 | inactive
17 | O=C(NC[C@@H]1CC(Br)=NO1)[C@@H]1C[C@@H](c2cccc(O)c2)CN1C(=O)OCc1cnc2ccccc2c1 | 38.7 | 52.2
18 | O=C(NC[C@@H]1CC(Br)=NO1)[C@@H]1C[C@@H](c2ccccc2O)CN1C(=O)OCc1cnc2ccccc2c1 | 29.5 | 33.8
19 | O=C(NC[C@@H]1CC(Br)=NO1)[C@@H]1CCN1C(=O)OCc1cnc2ccccc2c1 | 13.6 | 14.4
20 | O=C(NC[C@@H]1CC(Br)=NO1)[C@@H]1C[C@@H](NC(=O)C2(C(=O)O)CCC2)CN1C(=O)OCc1cnc2ccccc2c1 | 11.6 | 14.8

Row | Structure (SMILES) | Ratio [1] | Ratio [2]
21 | O=C(NC[C@@H]1CC(Br)=NO1)[C@@H]1CCCN1C(=O)OCc1cccc(OCc2ccccc2)c1 | 3.9 | 4.8
22 | Cn1c(COC(=O)N2CCC[C@H]2C(=O)NC[C@@H]2CC(Br)=NO2)nc2ccccc21 | 0.85 | inactive
23 | CO[C@@H]1C[C@@H](C(=O)NC[C@@H]2CC(Br)=NO2)N(C(=O)OCc2cnc3ccccc3c2)C1 | 7.7 | 10.4
24 | N[C@@H]1C[C@@H](C(=O)NC[C@@H]2CC(Br)=NO2)N(C(=O)OCc2cnc3ccccc3c2)C1 | 3.1 | 2.6
25 | O=C(NC[C@@H]1CC(Br)=NO1)[C@@H]1CCCN1C(=O)OCc1cnc2ccccc2n1 | 15.4 | 1.6
26 | C#CCOC(=O)N1CCC[C@H]1C(=O)NC[C@@H]1CC(Br)=NO1 | 0.7 | 2.4
27 | O=C(N[C@@H]1C[C@@H](C(=O)NC[C@@H]2CC(Br)=NO2)N(C(=O)OCc2cnc3ccccc3c2)C1)c1ccccc1 | 24.6 | 25.8
28 | O=C(NC[C@@H]1CC(Br)=NO1)[C@@H]1C[C@@H](Cc2ccccc2)CN1C(=O)OCc1cnc2ccccc2c1 | 23.1 | 10.2
29 | C[C@H](OC(=O)N1CCC[C@@H]1C(=O)NC[C@@H]1CC(Br)=NO1)c1cnc2ccccc2c1 | 8.7 | 3.7
30 | C#Cc1ccc(COC(=O)N2CCC[C@H]2C(=O)NC[C@@H]2CC(Br)=NO2)cc1 | 7.6 | 6.4
31 | O=C(NC[C@@H]1CC(Br)=NO1)[C@@H]1C[C@@H](c2c[nH]c3ccc(F)cc23)CN1C(=O)OCc1cnc2ccccc2c1 | 48 | 18.4
32 | O=C(NC[C@@H]1CC(Br)=NO1)[C@@H]1CCCN1C(=O)OCc1ccncc1 | 10.8 | 2.6
33 | O=C(NC[C@@H]1CC(Br)=NO1)[C@@H]1CCN(C(=O)OCc2cnc3ccccc3c2)C1 | 25.8 | 8.8
34 | C[C@H](OC(=O)N1CCC[C@H]1C(=O)NC[C@@H]1CC(Br)=NO1)c1ccc2ccccc2c1 | 11.5 | 9
35 | O=C(NC[C@@H]1CC(Br)=NO1)[C@@H]1CCCN1C(=O)OCc1cccnc1 | 4.3 | 4.6
36 | O=C(NC[C@@H]1CC(Br)=NO1)[C@@H]1CCCN1C(=O)OCc1nc2ccccc2[nH]1 | inactive | inactive
37 | C#CCO[C@@H]1C[C@@H](C(=O)NC[C@@H]2CC(Br)=NO2)N(C(=O)OCc2cnc3ccccc3c2)C1 | 7.1 | 10.1
38 | O=C(NC[C@@H]1CC(Br)=NO1)[C@@H]1CCCN1C(=O)OCc1cccc(F)c1 | 5.6 | 3.9
39 | O=C(NC[C@@H]1CC(Br)=NO1)[C@@H]1C=C(c2ccccc2)CN1C(=O)OCc1cnc2ccccc2c1 | 18.9 | 11.1
